Data reported in ChEMBL document CHEMBL1124364, “3-Sulfonyl-1-carba-1-dethiacephems” (1989).
Converted amounts (≈) assume the structure as drawn.

Test system: Enterobacter cloacae
Test: Minimum inhibitory concentration against Enterobacter cloacae (265A beta-lactamase containing)
Assay type: functional
Details: Enterobacter cloacae; read-out: MIC
Method in brief: (§1)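 Agar dilution: compounds diluted in 0.1 M phosphate buffer pH 7.0 and incorporated into Mueller-Hinton agar with 1% Bacto-Supplement C at 50 °C. Fresh overnight cultures diluted to about 1×10^4 cells/µL; 1 µL spotted on plates. Incubated overnight at 35 °C in ambient air. MIC taken as the lowest concentration preventing visible growth.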

MIC | SMILES
> 128 µg/mL | CO/N=C(/C(=O)N[C@@H]1C(=O)N2C(C(=O)O)=C(S(C)(=O)=O)CC[C@H]12)c1csc(N)n1
> 128 µg/mL | CS(=O)(=O)C1=C(C(=O)O)N2C(=O)[C@@H](NC(=O)COc3ccccc3)[C@H]2CC1 (stereo in doubt; 7)

Test system: Enterobacter cloacae
Test: Minimum inhibitory concentration against Enterobacter cloacae (EB5)
Assay type: functional
Details: Enterobacter cloacae; read-out: MIC
Method in brief: as §1

MIC | SMILES
2 µg/mL (≈ 4.51 µM) | CO/N=C(/C(=O)N[C@@H]1C(=O)N2C(C(=O)O)=C(S(C)(=O)=O)CC[C@H]12)c1csc(N)n1
> 128 µg/mL | CS(=O)(=O)C1=C(C(=O)O)N2C(=O)[C@@H](NC(=O)COc3ccccc3)[C@H]2CC1 (stereo in doubt; 7)

Test system: Escherichia coli
Test: Minimum inhibitory concentration against Escherichia coli (EC14)
Assay type: functional
Details: Escherichia coli; read-out: MIC
Method in brief: as §1

MIC | SMILES
0.25 µg/mL (≈ 0.564 µM) | CO/N=C(/C(=O)N[C@@H]1C(=O)N2C(C(=O)O)=C(S(C)(=O)=O)CC[C@H]12)c1csc(N)n1
4 µg/mL (≈ 10.1 µM) | CS(=O)(=O)C1=C(C(=O)O)N2C(=O)[C@@H](NC(=O)COc3ccccc3)[C@H]2CC1 (stereo in doubt; 7)

Test system: Escherichia coli
Test: Minimum inhibitory concentration against Escherichia coli (TEM beta-lactamase containing)
Assay type: functional
Details: Escherichia coli; read-out: MIC
Method in brief: as §1

MIC | SMILES
1 µg/mL (≈ 2.25 µM) | CO/N=C(/C(=O)N[C@@H]1C(=O)N2C(C(=O)O)=C(S(C)(=O)=O)CC[C@H]12)c1csc(N)n1
> 128 µg/mL | CS(=O)(=O)C1=C(C(=O)O)N2C(=O)[C@@H](NC(=O)COc3ccccc3)[C@H]2CC1 (stereo in doubt; 7)

Test system: Haemophilus influenzae
Test: Minimum inhibitory concentration against Haemophilus influenzae (C.L.)
Assay type: functional
Details: not given
Method in brief: as §1

MIC | SMILES
16 µg/mL (≈ 40.6 µM) | CS(=O)(=O)C1=C(C(=O)O)N2C(=O)[C@@H](NC(=O)COc3ccccc3)[C@H]2CC1 (stereo in doubt; 7)

Same assay, conditions: Haemophilus influenzae; read-out: MIC

MIC | SMILES
0.25 µg/mL (≈ 0.564 µM) | CO/N=C(/C(=O)N[C@@H]1C(=O)N2C(C(=O)O)=C(S(C)(=O)=O)CC[C@H]12)c1csc(N)n1

Test system: Klebsiella
Test: Minimum inhibitory concentration against Klebsiella (KAE beta-lactamase containing)
Assay type: functional
Details: Klebsiella; read-out: MIC
Method in brief: as §1

MIC | SMILES
64 µg/mL (≈ 144 µM) | CO/N=C(/C(=O)N[C@@H]1C(=O)N2C(C(=O)O)=C(S(C)(=O)=O)CC[C@H]12)c1csc(N)n1
> 128 µg/mL | CS(=O)(=O)C1=C(C(=O)O)N2C(=O)[C@@H](NC(=O)COc3ccccc3)[C@H]2CC1 (stereo in doubt; 7)

Test system: Klebsiella
Test: Minimum inhibitory concentration against Klebsiella (X26)
Assay type: functional
Details: Klebsiella; read-out: MIC
Method in brief: as §1

MIC | SMILES
0.06 µg/mL (≈ 0.135 µM) | CO/N=C(/C(=O)N[C@@H]1C(=O)N2C(C(=O)O)=C(S(C)(=O)=O)CC[C@H]12)c1csc(N)n1
8 µg/mL (≈ 20.3 µM) | CS(=O)(=O)C1=C(C(=O)O)N2C(=O)[C@@H](NC(=O)COc3ccccc3)[C@H]2CC1 (stereo in doubt; 7)

Test system: Morganella morganii
Test: Minimum inhibitory concentration against Proteus morganii (PR 15)
Assay type: functional
Details: Morganella morganii; read-out: MIC
Method in brief: as §1

MIC | SMILES
1 µg/mL (≈ 2.25 µM) | CO/N=C(/C(=O)N[C@@H]1C(=O)N2C(C(=O)O)=C(S(C)(=O)=O)CC[C@H]12)c1csc(N)n1
> 128 µg/mL | CS(=O)(=O)C1=C(C(=O)O)N2C(=O)[C@@H](NC(=O)COc3ccccc3)[C@H]2CC1 (stereo in doubt; 7)

Test system: Pseudomonas aeruginosa
Test: Minimum inhibitory concentration against Pseudomonas aeruginosa (X528)
Assay type: functional
Details: Pseudomonas aeruginosa; read-out: MIC
Method in brief: as §1

MIC | SMILES
> 128 µg/mL | CO/N=C(/C(=O)N[C@@H]1C(=O)N2C(C(=O)O)=C(S(C)(=O)=O)CC[C@H]12)c1csc(N)n1
> 128 µg/mL | CS(=O)(=O)C1=C(C(=O)O)N2C(=O)[C@@H](NC(=O)COc3ccccc3)[C@H]2CC1 (stereo in doubt; 7)

Test system: Providencia rettgeri
Test: Minimum inhibitory concentration against Proteus rettgeri (C24)
Assay type: functional
Details: Providencia rettgeri; read-out: MIC
Method in brief: as §1

MIC | SMILES
0.5 µg/mL (≈ 1.13 µM) | CO/N=C(/C(=O)N[C@@H]1C(=O)N2C(C(=O)O)=C(S(C)(=O)=O)CC[C@H]12)c1csc(N)n1
> 128 µg/mL | CS(=O)(=O)C1=C(C(=O)O)N2C(=O)[C@@H](NC(=O)COc3ccccc3)[C@H]2CC1 (stereo in doubt; 7)

Test system: Salmonella
Test: Minimum inhibitory concentration against Salmonella (X514)
Assay type: functional
Details: not given
Method in brief: as §1

MIC | SMILES
8 µg/mL (≈ 20.3 µM) | CS(=O)(=O)C1=C(C(=O)O)N2C(=O)[C@@H](NC(=O)COc3ccccc3)[C@H]2CC1 (stereo in doubt; 7)

Same assay, conditions: Salmonella; read-out: MIC

MIC | SMILES
0.125 µg/mL (≈ 0.282 µM) | CO/N=C(/C(=O)N[C@@H]1C(=O)N2C(C(=O)O)=C(S(C)(=O)=O)CC[C@H]12)c1csc(N)n1

Test system: Staphylococcus epidermidis
Test: Minimum inhibitory concentration against Staphylococcus epidermidis (222)
Assay type: functional
Details: Staphylococcus epidermidis; read-out: MIC
Method in brief: as §1

MIC | SMILES
32 µg/mL (≈ 72.2 µM) | CO/N=C(/C(=O)N[C@@H]1C(=O)N2C(C(=O)O)=C(S(C)(=O)=O)CC[C@H]12)c1csc(N)n1
0.5 µg/mL (≈ 1.27 µM) | CS(=O)(=O)C1=C(C(=O)O)N2C(=O)[C@@H](NC(=O)COc3ccccc3)[C@H]2CC1 (stereo in doubt; 7)

Test system: Streptococcus pyogenes
Test: Minimum inhibitory concentration against Streptococcus pyogenes (C203)
Assay type: functional
Details: not given
Method in brief: as §1

MIC | SMILES
0.015 µg/mL (≈ 0.038 µM) | CS(=O)(=O)C1=C(C(=O)O)N2C(=O)[C@@H](NC(=O)COc3ccccc3)[C@H]2CC1 (stereo in doubt; 7)

Same assay, conditions: Streptococcus pyogenes; read-out: MIC

MIC | SMILES
0.06 µg/mL (≈ 0.135 µM) | CO/N=C(/C(=O)N[C@@H]1C(=O)N2C(C(=O)O)=C(S(C)(=O)=O)CC[C@H]12)c1csc(N)n1

Test system: Streptococcus pneumoniae
Test: Minimum inhibitory concentration against Streptococcus pneumoniae (PARK)
Assay type: functional
Details: not given
Method in brief: as §1

MIC | SMILES
0.06 µg/mL (≈ 0.152 µM) | CS(=O)(=O)C1=C(C(=O)O)N2C(=O)[C@@H](NC(=O)COc3ccccc3)[C@H]2CC1 (stereo in doubt; 7)

Same assay, conditions: Streptococcus pneumoniae; read-out: MIC

MIC | SMILES
0.06 µg/mL (≈ 0.135 µM) | CO/N=C(/C(=O)N[C@@H]1C(=O)N2C(C(=O)O)=C(S(C)(=O)=O)CC[C@H]12)c1csc(N)n1

Test system: Staphylococcus aureus
Test: Minimum inhibitory concentration against Staphylococcus aureus (X1.1)
Assay type: functional
Details: Staphylococcus aureus; read-out: MIC
Method in brief: as §1

MIC | SMILES
16 µg/mL (≈ 36.1 µM) | CO/N=C(/C(=O)N[C@@H]1C(=O)N2C(C(=O)O)=C(S(C)(=O)=O)CC[C@H]12)c1csc(N)n1
0.25 µg/mL (≈ 0.634 µM) | CS(=O)(=O)C1=C(C(=O)O)N2C(=O)[C@@H](NC(=O)COc3ccccc3)[C@H]2CC1 (stereo in doubt; 7)
